From PubChem
Many of the other results were omitted from the sample, so hits are more common in it than they were.
H69AR growth 86K = proliferation blockers of H69AR lung cancer cells, primary screen, cell-based, human, 86K library. AID 598, 2007. H69AR lung tumor viability, ATP luminescence, 72 h; active compounds read low. viability, % at 10 µM. hit rate 6% among 85,000;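 active means viability at or below 40%; inactive means viability above 40%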;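 further: multidrug resistant small cell line overexpressing MRP-1 efflux transporter; 100% = mean luminescence of untreated control wells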
Fibroblast inh = antiproliferative effect on LL 47 fibroblasts – human, LL 47 cells, CellTiter-Glo luminescence, primary screen; hit rate 1.1% among 85,000; LL 47 human lung fibroblast viability, ATP luminescence; active compounds read low; AID 719, 2007; viability, % at 10 µM;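 active means viability at or below 50% in the single dose screen; inactive means viability above 50%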;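 further: compound exposure lasted 72 h before the ATP readout; 100% = median luminescence of untreated cell-only wells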
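material = human LL 47 lung fibroblast cells | dosing = compounds added from tenfold dosing solution, 0.1% DMSO final | timing = overnight cell rest, 72 h compound treatment at 37 °C | measured by = CellTiter-Glo luminescence measuring cellular ATP | evaluation = % viability versus median cells-only luminescence | control set = cell-only wells, no compound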
HUVEC inhibit = inhibitors of HUVEC proliferation, primary screen, cell-based, 384-well; hit rate 1.1% among 86,000; viability, % at 10 µM (by protocol); CellTiter-Glo luminescence, 72 h; active compounds read low;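 active means viability at or below 30%; inactive means viability above 30%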;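 further: 100% = median luminescence of DMSO-only cell control wells on each plate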
bCat KO growth = primary screen for growth suppressors in beta-catenin knockout HCT116 cells (colon tumor, human). AID 818, 2007. viability, % at 10 µM. hit rate 1.5% among 140,000. HCT116 beta-catenin knockout viability, CellTiter-Glo, 60 h; active compounds read low;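 active means viability at or under a set limit, the compound median less 4 SD, cut at about 6% in these data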;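 further: 0% = Hyamine 1622 control at 20 µM and 100% = untreated cell control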
HCT116 PTEN-null = growth suppression of PTEN-null HCT116, primary screen, cell-based, CellTiter-Glo. HCT116 PTEN-null viability, 60 h; active compounds read low. viability, % at 10 µM. hit rate 1.2% among 140,000;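 active means viability at or below a set limit, 4 SD under the median of all tested compounds, cut at about 3.7% in these data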;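 further: PTEN knockout HCT116 line with beta catenin targeted HCT116 as companion control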
* marks the source's active call; other numbers are inactive results; . = not tested or not shown.

SMILES | H69AR growth 86K | Fibroblast inh | HUVEC inhibit | bCat KO growth | HCT116 PTEN-null
N#CC1=C(N)C(C#N)(C#N)[C@H](c2ccoc2)[C@H]2CN(Cc3ccccc3)CC=C12 | 4.0* | 69 | 39 | 89 | 85
Cc1ccc(S(=O)(=O)Nc2nc(C)c(NC(=O)Nc3ccc(Cl)cc3Cl)s2)cc1 | . | . | . | 106 | 92
N#C/C(=C\c1ccc(OCc2ccccc2)cc1)C(=O)Nc1nc2c(s1)CCN(Cc1ccccc1)C2 | 22* | 17* | 13* | 50 | 30
COC(=O)c1ccc(NC(=O)C(=O)NCC2CCCO2)cc1 (configuration not stated) | . | . | . | 96 | 96
COC(=O)[C@@H](NC(=O)O[C@@H]1C(=O)c2ccc(OC)cc2O[C@H]1c1cccc(C(F)(F)F)c1)C(C)C | . | . | . | 78 | 63
Nc1nc2ccc(O)cc2s1 | 18* | . | 97 | 91 | 111
COc1cccc(-n2c(CN3CCN(c4ccccc4)CC3)nc3ccc([N+](=O)[O-])cc3c2=O)c1 | . | . | . | 85 | 74
CC(C)CN=C(NS(=O)(=O)c1ccccc1)C(Cl)(Cl)Cl | . | . | . | 4.7* | 4
COc1ccc(NC(=O)c2ccccc2NC(=O)NC2CCCCC2)cc1 | 89 | 102 | 95 | 78 | 73
COc1cc([C@@H]2c3cc4c(cc3[C@H](O)[C@H]3COC(=O)[C@H]23)OCO4)cc(OC)c1OC | 36* | 53 | 46 | 15 | 13
O=[N+]([O-])c1ccc(Sc2cccc3cccnc23)c([N+](=O)[O-])c1 | 1.6* | 4.2* | 50 | 1.6* | 2.2*
OCCNc1ncnc2c1c(-c1ccccc1)c(-c1ccccc1)n2Cc1ccco1 | . | . | . | 84 | 75
CCOC(=O)NC(NCCc1ccccc1)(C(F)(F)F)C(F)(F)F | 12* | 98 | 98 | 101 | 104
O=C(c1ccco1)N1c2ccccc2Sc2ccccc21 | . | . | . | 69 | 65
Cc1ccc(Sc2nc3c(c(=O)[nH]c(=O)n3C)n2CCc2ccccc2)cc1 | 14* | 82 | 68 | 11 | 2.8*
COc1cc(NC(=O)c2c(F)c(F)c(F)c(F)c2F)c(OC)cc1Cl | 14* | 91 | 45 | 66 | 64
O=[N+]([O-])c1c(NCCCO)cc(SCc2ccco2)c2nonc12 | . | . | . | 10 | 58
CC1(C)N=C(SCC(=O)Nc2ccc(Cl)cc2)C(c2ccc(Cl)cc2)=N1 | 8.4* | 95 | 77 | 46 | 36
Cc1ccc(-c2nnc(SCC(=O)Nc3sc(C)c(C)c3C#N)n2C)cc1 | 83 | 97 | 83 | 82 | 94
COc1cc(/C=C/C(=O)c2ccc(Cl)s2)cc(OC)c1O | . | . | . | 4.5* | 4
Cc1cccc(NC2=Nc3ccccc3N3C2=Nc2c(c(C)nn2-c2ccccc2)C3c2ccc(O)c(O)c2)c1 (configuration not stated) | 1.1* | 45* | 41 | 2.3* | 1.1*
Cn1c(SCC(=O)Nc2ccc3c(c2)OCCO3)nnc1-c1ccccn1 | 88 | 104 | 97 | 102 | 103
CCOc1ccc2nc(NC(=O)CN3CCC(n4nnc5cc(C(F)(F)F)ccc54)CC3)sc2c1 | 38* | 89 | 86 | 65 | 64
CCOC(=O)C1CCCN(C(=O)C2CCN(Cc3nc(-c4ccc(Cl)cc4)oc3C)CC2)C1 (configuration not stated) | 74 | 103 | 87 | . | .
CCN(CC)c1ccc(N=Cc2ccc([N+](=O)[O-])o2)cc1 | . | . | . | 4.7* | 1.9*
SMILES | H69AR growth 86K | Fibroblast inh | HUVEC inhibit | bCat KO growth | HCT116 PTEN-null
Cc1cccc(-c2nc(CN3CCCC(C(=O)NC4CCCCC4)C3)c(C)o2)c1 (configuration not stated) | 39* | 109 | 60 | 73 | 78
COC(=O)C1=C(C)NC(=O)/C1=C\c1cc(C)n(-c2c(C)cccc2C)c1C | 46 | 60 | 27* | 76 | 69
NC(=O)N/N=C/c1ccccc1OCC(=O)NCc1ccccc1 | . | . | . | 93 | 92
COc1ccc(CCNC(=O)Cn2c(=O)cnc3ccccc32)cc1 | 25* | 62 | 60 | 35 | 43
COC(=O)C/C=C/[C@@H](C)[C@@H](/C=N/OC[C@@H](C)[C@H](OCc1ccccc1)C(C)C)NS(=O)(=O)c1ccc(C)cc1 | . | . | . | 74 | 58
CCCCc1c(C)c(C#N)c2[nH]c3ccccc3n2c1=O | 18* | 92 | 68 | 70 | 66
CCOC(=O)Nc1sc(C)c(C)c1C(N)=O | . | . | . | 96 | 97
CC(C)c1ccc(OCc2ccc(C(=O)N3CCN(c4ccccn4)CC3)cc2)cc1 | 84 | 99 | 88 | 64 | 59
